TRPC6 act: activators of mouse TRPC6 channel; Q61143; HEK293-TRPC6 membrane potential dye fluorescence; active compounds read high; B-score at 10 µM; actives 0.13% (n = 310,000); AID 2550;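 active means B-score of the integrated fluorescence ratio above library mean plus 3 SD, and starting fluorescence ratio within library mean plus 5 SD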;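 further: higher score means more depolarization so channel activation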
TRPC4 inh: blocks the mouse TRPC4 cation channel; Q9QUQ5; HEK293 TRPC4beta/mu-opioid, DAMGO-evoked Fluo4 calcium flux; active compounds read low; B-score at 10 µM; actives 0.39% (n = 300,000); AID 2247;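 active means B-score over 3 SD under the library average, no early fluorescence shift, positive overall ratio signal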
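Signal: kinetic Fluo4 fluorescence imaging of calcium influx. Material: stable TRPC4beta/mu-opioid receptor HEK293 cells. Probe or stimulus: DAMGO in two steps, submaximal then maximal.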
TRPC6 inhibitor: inhibitors of mouse TRPC6 channel | B-score at 10 µM | actives 1.1% (n = 310,000) | Q61143 | HEK293-TRPC6, membrane potential dye, ACh-evoked depolarization; active compounds read low;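 active means B-score under library mean minus 3 SD, initial fluorescence not abnormally high, positive integrated signal ratio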;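 further: B-score derived from integrated fluorescence ratio over the kinetic read; more negative B-score means stronger inhibition of depolarization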
TRPC4 PAM: allosterically enhances the mouse TRPC4 cation channel; Q9QUQ5; HEK293 TRPC4beta/mu-opioid, DAMGO EC20, Fluo-4 Ca2+ flux; active compounds read high; B-score at 10 µM; actives 0.42% (n = 310,000); AID 2227;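 active means B-score of calcium response area above 5 SD of library B-scores, with initial fluorescence ratio within 5 SD of library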;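 further: B-score of integrated fluorescence ratio over time as area under calcium response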
TRPC4 act: opens the mouse TRPC4 cation channel; Q9QUQ5; HEK293 TRPC4beta/mu-opioid, Fluo4 calcium fluorescence; active compounds read high; B-score at 10 µM; actives 0.49% (n = 310,000);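 active means B-score above 5 SD of library B-scores, and initial fluorescence ratio not above library mean plus 5 SD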;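 further: positive B-score marks a calcium rise read as TRPC4 activation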
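Assay system – TRPC4beta and mu-opioid receptor HEK293 stable cells · Measured by – Fluo4 fluorescence, kinetic · Schedule – dye loading 45 min room temperature, 110 s kinetic read · Read-out – B-scored integrated calcium fluorescence ratio · Controls – buffer and maximal DAMGO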
TRPC4 sel inh 2: mouse TRPC4 off-target activity of TRPC6 inhibitors, second screen | inhibition, % at 10 µM | actives 42% (n = 920) | shares compounds with TRPC6 inhibitor | HEK293 TRPC4/MOR, membrane potential dye fluorescence; channel activated by saturating DAMGO dose;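 active means compounds whose fluorescence signal differed from control wells by over 3 SD, either direction, in both duplicate plates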
TRPC4 spec: tests whether TRPC6 inhibitors also affect mouse TRPC4; activity change, negative = inhibition, % at 10 µM; AID 2777; HEK293 TRPC4/mu-opioid, membrane potential fluorescence; actives 61% (n = 920); shares compounds with TRPC6 inhibitor;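 active means rise or fall in signal beyond 3 SD of buffer-only wells in both replicate plates, either sign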;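 further: integrated kinetic ratio of fluorescence range over baseline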
HEK293 MPD ctr 2-1: second check of TRPC6 inhibitor effects in parental HEK293 cells; parental HEK293 membrane potential dye fluorescence; maximal acetylcholine challenge after compound addition; shares compounds with TRPC6 inhibitor; actives 31% (n = 920); signal change vs control, % at 10 µM; AID 2779;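 active means membrane potential signal moving either way by over 3 SD of the maximum-effect control, in both duplicate plates, meaning non-specific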
HEK293 MPD ctr-1: counter-screen for TRPC6 inhibitors: effect in parental HEK293 cells; shares compounds with TRPC6 inhibitor; AID 2780; parental HEK293 membrane potential dye fluorescence; actives 60% (n = 920); membrane potential signal change, % at 10 µM;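 active means membrane potential signal shifting up or down by more than 3 SD of buffer-only wells, on both duplicate plates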
HEK293 MPD ctr-2: checks TRPC6 modulator effects in parental HEK293 cells; shares compounds with TRPC6 inhibitor; membrane potential dye fluorescence; membrane potential signal change, % at 10 µM; actives 51% (n = 2,400); AID 488924;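 active means membrane potential signal moves up or down beyond 5 SD from buffer-only wells, on both duplicate plates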
HEK293 MPD ctr 2-2: parental HEK293 nonspecific activity of TRPC6 modulators, second screen | shares compounds with TRPC6 inhibitor | membrane potential dye fluorescence; after compound, maximal acetylcholine stimulation | inhibition, % at 10 µM | actives 14% (n = 2,400) | AID 488926;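 active means membrane potential signal drops by more than 5 SD from the mean control signal, in both duplicate plates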;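 further: plate controls were acetylcholine ECmax control wells for no effect and buffer only wells for full effect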
TRPC4/MOR mod: selectivity of TRPC6 modulators against mouse TRPC4; shares compounds with TRPC6 inhibitor; HEK293 TRPC4/mu-opioid, membrane potential fluorescence; percent change from control (negative = decrease, positive = increase), % at 10 µM; actives 69% (n = 2,400);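 active means membrane potential signal moved up or down beyond 5 SD of buffer control wells, in both duplicate plates, actives on both sides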;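 further: plate controls were assay buffer wells for no effect and DAMGO maximal-effect wells for full effect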
TRPC4/MOR inh 2: second selectivity test of TRPC6 modulators against mouse TRPC4; actives 55% (n = 2,400); HEK293 TRPC4/mu-opioid, membrane potential dye fluorescence; stimulated with maximal-effect DAMGO; inhibition, % at 10 µM; shares compounds with TRPC6 inhibitor; AID 488928;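 active means drop in membrane potential signal beyond 5 SD of the control wells in both duplicate plates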;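 further: TRPC4 counter screen for TRPC6 hits run under conditions tuned for TRPC6 not TRPC4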
TRPC6 block conf: confirmation of mouse TRPC6 inhibitors | actives 43% (n = 3,300) | shares compounds with TRPC6 inhibitor | HEK293-TRPC6, membrane potential dye, ACh-evoked depolarization | inhibition, % at 10 µM | AID 488960;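 active means fluorescence ratio falls more than 5 SD below the full-stimulation control mean, in both duplicate runs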;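 further: integrated fluorescence ratio of peak minus minimum over baseline after agonist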
TRPC6 act confirm: mouse TRPC6 activator confirmation; shares compounds with TRPC6 inhibitor; HEK293-TRPC6 membrane potential dye fluorescence, FDSS; activation, % at 10 µM; actives 11% (n = 2,800);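 active means ratio signal rise beyond 5 SD above unstimulated control wells' mean, seen in both duplicate runs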;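 further: plate controls were buffer EC0 wells for no effect and acetylcholine ECmax response for full effect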
An asterisk follows results filed as active; i = inactive; nt = no result given. This is a sample that favours compounds with a hit; in the whole collection about 2.3% have one here.

SMILES	TRPC6 act	TRPC4 inh	TRPC6 inhibitor	TRPC4 PAM	TRPC4 act	HEK293 MPD ctr-2	HEK293 MPD ctr 2-2	TRPC4/MOR mod	TRPC4/MOR inh 2	TRPC6 block conf	TRPC6 act confirm	others
CC(=O)c1ccc(OCCCN2CCCCC2)cc1	i	i	-5.14*	i	i	i	i	i	i	i	i
Cc1nn(C)c(C(=O)N/N=C/c2ccc(C(F)(F)F)cc2)c1[N+](=O)[O-]	i	i	-5.78*	i	i	i	i	-13.5%*	i	i	i
N=c1c(C(=O)NCCN2CCOCC2)cc2c(=O)n3ccccc3nc2n1CCCN1CCOCC1	i	i	-7.57*	i	i	nt	nt	nt	nt	77.0%*	i	TRPC4 sel inh 2=69.5%*;TRPC4 spec=3.7%*;HEK293 MPD ctr 2-1=-287.5%*;HEK293 MPD ctr-1=5.5%*
COC(=O)c1ccc(C(=S)N2CCCCC2)cc1	i	i	i	i	i	nt	nt	nt	nt	nt	nt
Cc1cccc(OCC(O)Cn2c(=N)n(CCN3CCCCC3)c3ccccc32)c1 (configuration not stated)	i	i	i	i	i	nt	nt	nt	nt	nt	nt
CCn1c2ccc(C)cc2c2nnc(SCCN3CCOCC3)nc21	i	i	i	i	i	nt	nt	nt	nt	nt	nt
N#C/C(=C\c1ccc(N2CCOCC2)o1)C(=O)NCCc1ccccc1	13.7*	i	i	i	i	774.0%*	135.0%*	129.0%*	i	i	95.5%*
CCOC(=O)c1c(C)n(C)c2ccc(OCC(O)CN3CCN(C)CC3)cc12 (configuration not stated)	i	i	i	i	i	nt	nt	nt	nt	nt	nt
COc1ccc(CC(=O)N[C@@H](C)C(=O)N2CCC3(CC2)NCCc2[nH]cnc23)cc1	i	i	i	i	i	nt	nt	nt	nt	nt	nt
CCn1cc(C(=O)OCc2ccccc2)c(=O)c2ccc(C)nc21	i	i	-6.02*	i	i	-308.0%*	i	-50.5%*	47.5%*	i	i
COc1ccc(/C=N/Nc2nc(N3CCCC3)nc(N3CCCC3)n2)cc1O	i	i	-5.5*	i	i	i	i	i	i	i	i
CCN(CC)c1ccc(/C=N\NC(=O)c2cccc3cc[nH]c23)cc1	i	i	-5.67*	i	i	i	i	-12.5%*	54.5%*	i	i
CCN(C(=O)COC(=O)c1cc(-c2cccc3ccccc23)nc2ccccc12)C1CCS(=O)(=O)C1 (configuration not stated)	i	i	i	i	i	nt	nt	nt	nt	nt	nt
CN(C)c1ccc2c(c1)OC(N)=C(C#N)C2c1cccc(F)c1 (configuration not stated)	12.3*	i	i	i	56*	413.0%*	i	29.5%*	45.0%*	i	43.5%*
